Experimental data as given in the M2OR odorant receptor database.

What was measured:
Details in all cases: stereoisomer not certain
OR5P3 (Homo sapiens) = target: T1, OR5P3 (Homo sapiens) (UniProt Q8WZ94)
T1 sequence (whole entry): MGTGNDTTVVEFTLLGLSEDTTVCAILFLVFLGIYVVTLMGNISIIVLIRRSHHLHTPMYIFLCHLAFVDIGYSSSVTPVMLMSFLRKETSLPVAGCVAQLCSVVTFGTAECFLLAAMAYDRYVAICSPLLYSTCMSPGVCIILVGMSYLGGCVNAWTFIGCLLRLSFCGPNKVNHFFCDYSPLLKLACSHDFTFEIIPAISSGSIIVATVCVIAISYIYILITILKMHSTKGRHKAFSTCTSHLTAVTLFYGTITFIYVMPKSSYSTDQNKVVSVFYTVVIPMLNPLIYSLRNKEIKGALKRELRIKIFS
How it was run: (§1)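 Assay methods differ from source to source, frequently being transient luciferase assays in mammalian cell lines. For each receptor–molecule pair, the label responsive (active) applies when the original authors judged the measured signal statistically different from baseline, and non-responsive (inactive) applies otherwise.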

OR5P3 L301R = system: OR5P3 L301R
How it was run: as §1

OR5R1 C122R S128G F184L = system: OR5R1 C122R S128G F184L
How it was run: as §1

OR5T1 (Homo sapiens) = OR5T1 (Homo sapiens) (UniProt Q8NG75)
How it was run: as §1

OR5T2 (Homo sapiens) = OR5T2 (Homo sapiens) (UniProt Q8NGG2)
How it was run: as §1

OR5T2 S4G = system: OR5T2 S4G
How it was run: as §1

OR5T3 (Homo sapiens) = OR5T3 (Homo sapiens) (UniProt Q8NGG3)
How it was run: as §1

OR5V1 (Homo sapiens) = OR5V1 (Homo sapiens) (UniProt Q9UGF6)
How it was run: as §1

OR5W2 (Homo sapiens) = OR5W2 (Homo sapiens) (UniProt Q8NH69)
How it was run: as §1

OR5W2 R189C = system: OR5W2 R189C
How it was run: as §1

Measured: odorant receptor agonist call

Chain of OR5T1 (Homo sapiens) (Q8NG75 whole entry): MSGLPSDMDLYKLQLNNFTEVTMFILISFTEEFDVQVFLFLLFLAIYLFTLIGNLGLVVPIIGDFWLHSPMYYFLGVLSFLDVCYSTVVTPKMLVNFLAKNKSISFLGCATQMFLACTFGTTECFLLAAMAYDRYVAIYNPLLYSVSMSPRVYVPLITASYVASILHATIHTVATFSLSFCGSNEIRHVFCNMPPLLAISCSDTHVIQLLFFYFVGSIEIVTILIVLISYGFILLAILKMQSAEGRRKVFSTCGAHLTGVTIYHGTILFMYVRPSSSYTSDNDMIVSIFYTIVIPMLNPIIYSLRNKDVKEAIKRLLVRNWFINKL
Chain of OR5V1 (Homo sapiens) (Q9UGF6 whole entry): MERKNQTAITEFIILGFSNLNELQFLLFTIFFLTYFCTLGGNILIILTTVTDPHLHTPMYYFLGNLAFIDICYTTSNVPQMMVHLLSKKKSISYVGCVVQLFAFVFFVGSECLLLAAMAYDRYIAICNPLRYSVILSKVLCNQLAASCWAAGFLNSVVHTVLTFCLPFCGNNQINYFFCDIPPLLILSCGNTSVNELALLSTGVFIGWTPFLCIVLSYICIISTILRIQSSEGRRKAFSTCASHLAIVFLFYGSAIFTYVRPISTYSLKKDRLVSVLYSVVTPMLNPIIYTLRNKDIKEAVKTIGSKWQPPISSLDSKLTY
Chain of OR5T2 (Homo sapiens) (Q8NGG2 whole entry): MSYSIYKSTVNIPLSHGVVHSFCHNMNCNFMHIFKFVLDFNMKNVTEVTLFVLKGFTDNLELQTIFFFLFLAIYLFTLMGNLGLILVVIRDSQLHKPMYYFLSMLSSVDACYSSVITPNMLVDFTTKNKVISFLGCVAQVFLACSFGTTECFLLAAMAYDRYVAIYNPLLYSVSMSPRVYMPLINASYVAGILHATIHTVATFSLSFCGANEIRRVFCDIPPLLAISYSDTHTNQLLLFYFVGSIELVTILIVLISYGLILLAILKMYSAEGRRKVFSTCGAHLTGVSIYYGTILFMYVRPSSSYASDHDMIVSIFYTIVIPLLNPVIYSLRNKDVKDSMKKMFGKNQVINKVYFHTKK
Chain of OR5T3 (Homo sapiens) (Q8NGG3 whole entry): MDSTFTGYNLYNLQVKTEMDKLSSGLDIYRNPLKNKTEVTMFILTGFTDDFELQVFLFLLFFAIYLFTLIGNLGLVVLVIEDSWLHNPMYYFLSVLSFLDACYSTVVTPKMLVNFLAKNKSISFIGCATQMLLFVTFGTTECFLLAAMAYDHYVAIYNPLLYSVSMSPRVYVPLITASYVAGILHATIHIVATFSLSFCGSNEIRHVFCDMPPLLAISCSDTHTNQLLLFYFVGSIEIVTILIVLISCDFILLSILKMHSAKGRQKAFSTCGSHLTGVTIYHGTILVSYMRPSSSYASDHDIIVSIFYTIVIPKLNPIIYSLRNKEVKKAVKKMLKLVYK
Chain of OR5W2 (Homo sapiens) (Q8NH69 whole entry): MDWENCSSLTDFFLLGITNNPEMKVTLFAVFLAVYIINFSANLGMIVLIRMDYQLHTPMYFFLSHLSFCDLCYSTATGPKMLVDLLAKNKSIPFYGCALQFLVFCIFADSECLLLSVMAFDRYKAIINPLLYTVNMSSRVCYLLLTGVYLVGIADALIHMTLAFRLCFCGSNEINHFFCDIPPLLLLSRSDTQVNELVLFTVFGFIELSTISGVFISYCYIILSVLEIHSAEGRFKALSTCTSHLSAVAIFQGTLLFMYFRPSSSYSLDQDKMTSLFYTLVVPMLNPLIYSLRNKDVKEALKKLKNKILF
Chain of OR5P3 L301R (as listed by the source, stated change not applied): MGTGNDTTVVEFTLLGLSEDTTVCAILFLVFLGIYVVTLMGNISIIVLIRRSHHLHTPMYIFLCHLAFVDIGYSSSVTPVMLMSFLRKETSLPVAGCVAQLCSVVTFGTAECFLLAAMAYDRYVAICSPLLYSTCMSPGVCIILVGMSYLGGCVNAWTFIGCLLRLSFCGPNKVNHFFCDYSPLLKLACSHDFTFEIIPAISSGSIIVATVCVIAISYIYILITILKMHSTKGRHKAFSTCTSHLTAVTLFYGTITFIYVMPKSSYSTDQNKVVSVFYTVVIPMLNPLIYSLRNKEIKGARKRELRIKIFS
Chain of OR5W2 R189C (as listed by the source, stated change not applied): as the sequence (Q8NH69 whole entry) above, with R189C counted along it
Chain of OR5T2 S4G (as listed by the source): as the sequence (Q8NGG2 whole entry) above, with S4G counted along it

C=CCc1ccccc1
inactive: OR5P3 (Homo sapiens)

CCC1CCC(=O)O1 (centres undefined)
inactive: OR5P3 (Homo sapiens)

C=CCOC(=O)Cc1ccccc1
inactive: all assays above

Cc1c([N+](=O)[O-])c(C)c([N+](=O)[O-])c(C(C)(C)C)c1[N+](=O)[O-]
inactive: OR5P3 (Homo sapiens) | OR5T1 (Homo sapiens) | OR5T2 (Homo sapiens) | OR5T3 (Homo sapiens) | OR5V1 (Homo sapiens) | OR5W2 (Homo sapiens)

O=c1cc(O)c2ccccc2o1
inactive: OR5P3 (Homo sapiens)
